PubChem BioAssay
Unmarked numbers belong to inactive results. Results filed as inconclusive are left out. Calls of active or inactive are those of the source.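 How the source made its calls, unless noted: active means inhibition over a set limit, the all-compound mean plus 3 SD, in both replicate runs; inconclusive means over that limit in just one replicate run; inactive means at or under that limit in both runs.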

What was measured:
[1] = S. cerevisiae growth inhibition in permissive medium (OD615), pilot counter-assay for S. cerevisiae lifespan shortening project, permissive growth control (AID 705;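 active means growth inhibition above 25% in both replicates, a cutoff set 3 SD above the mean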); settings: OD615, 24 h, at 10 µM, hits give high values
Outline: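 assay system = Saccharomyces cerevisiae strain carrying genetically modified DeaD replicative-lifespan system | technique = absorbance (optical density) at 615 nm | buffer or medium = permissive raffinose/galactose medium | timing = cells pre-grown 4 h, then 24 h compound exposure, 30 °C humidified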

[2] = S. cerevisiae growth inhibition in restrictive medium, OD615, pilot screen, restrictive growth control, yeast lifespan reduction project (AID 706;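 active means growth inhibition above a set limit, 3 SD over mean compound inhibition, in both replicates, cut at about 43% in these data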;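 further: modified DeaD lifespan yeast strain shifted to restrictive glucose medium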); settings: OD615, 48 h, at 10 µM, hits give high values
Outline: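 System: modified S. cerevisiae. Buffer or medium: CSMM-D glucose medium. Incubation: 4 h pre-growth plus 48 h compound exposure, 30 °C. Detection: absorbance (optical density) measured at 615 nm.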

[3] = doxorubicin toxicity protection in MRP-1 cells – H69AR cells, CellTiter-Glo, duplicate, MRP-1 activator project, pilot screen (AID 807;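 active means viability increase at or above a cutoff of the median across tested compounds plus 3 SD, cut at about 8.5% in these data, passing the limit was not always enough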;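 further: compound pretreatment 18-22 h then 72 h combined with doxorubicin; 0% = doxorubicin alone and 100% = vehicle without doxorubicin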); settings: H69AR viability with doxorubicin, CellTiter-Glo luminescence; at 10 µM; hits give high values
[4] = viability of HCT116 without oncogenic beta-catenin – human colon tumor cells, pilot screen (AID 823;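 active means cell viability at or below a set limit in both duplicate runs, the limit being the all-compound median minus 4 SD, cut at about 23% in these data, passing the limit was not always enough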;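 further: 0% = wells killed by 20 µM Hyamine and 100% = untreated DMSO cell wells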); settings: HCT116 beta-catenin knockout viability, CellTiter-Glo, 60 h; at 10 µM; hits give low values
[5] = viability of PTEN-null HCT116 cells – cell-based, HCT116 clonal line, CellTiter-Glo, pilot screen (AID 824;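 active means viability at or below 27.92% in each of two runs, the all-compound median minus 4 SD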;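 further: 0% = 20 µM Hyamine control and 100% = vehicle cell control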); settings: HCT116 PTEN-deleted viability, 60 h, at 10 µM, hits give low values
[6] = RAM pathway blockade in budding yeast – dse1pr::URA3 reporter, 5-FOA selection, pilot screen (AID 869);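 further: 0% = DMSO wells with no growth and 100% = 10 µM 1-NA-PP1 with full growth; RAM network block rescues cells from 5-FOA so hits raise OD615 growth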; settings: S. cerevisiae dse1pr::URA3 5-FOA growth, OD615, 2 d; at 10 µM; hits give high values; strain carries analog-sensitive mutant Cbk1 kinase
[7] = RAM signaling pathway blockade in yeast – S. cerevisiae, Pdr1DBD-CYC8 efflux-inhibited sensitized strain, primary screen (AID 1298;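 active means RAM network inhibition above 8.4% in each of two replicates, 3 SD over the compound average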;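 further: 0% = DMSO untreated cells without growth and 100% = 10 µM 1-NA-PP1 full growth; higher means more yeast growth rescued from 5-FOA killing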); settings: S. cerevisiae cbk1-as DSE1-URA3 strain, 5-FOA growth OD615, 2 d; at 50 µM; hits give high values

Structure (SMILES)	growth inhibition [1]	growth inhibition [2]	viability increase [3]	viability [4]	viability [5]	inhibition [6]	RAM network inhibition [7]
CC1(C)Oc2ccc3ccc(=O)oc3c2/C(=C/Nc2ccccn2)C1=O	-22.4%	-16%	-1.39%	95%	93.3%	4.12%	6.38%
COc1ccc(N2CSC3=C(C#N)C(c4cc(OC)ccc4OC)CC(=O)N3C2)c(OC)c1 (stereo not given)	-1.38%	21.7%	-6.09%	80.5%	82.6%	0.54%	2.28%
O=C(CNC(=O)c1cnccn1)Nc1ccc(F)c(F)c1F	-8.69%	2.7%	1.31%	99.9%	92.8%	2.68%	7.87%
CCOc1cccc(C2c3c(oc4ccccc4c3=O)C(=O)N2c2ccccn2)c1 (stereo not given)	-1.86%	-9.72%	-2.2%	95.6%	93.9%	0%	2.56%
N#Cc1cccc(NC(=O)CC2CCCCC2)c1	-1.48%	11.6%	-0.95%	95%	86.8%	0.645%	2.76%
N#CC1=C(c2ccccc2)N=P(N2CCOCC2)(N2CCOCC2)N=C1N1CCOCC1	-6.26%	-16.2%	0.57%	103%	107%	1.39%	0.33%
CCOc1ccccc1CNS(=O)(=O)c1ccc2c(c1)oc(=O)n2C	-8.67%	-0.955%	-1.75%	102%	94%	-0.575%	1.03%
COc1ccc(OC)c(NC(=O)c2ccc(NC(C)=O)cc2)c1	-22.5%	-12.5%	0.76%	109%	101%	1.2%	5.24%
Cc1cc(C)c(C#N)c(Oc2ccc(O)cc2)n1	-14.7%	-10.3%	-2.42%	98.7%	90.9%	2.56%	2.67%
COc1ccc(C)cc1NC(=O)CN(c1ccc(F)cc1)S(C)(=O)=O	-20.5%	-18.5%	-1.76%	92.4%	103%	1.31%	4.09%
O=C(CSCc1ccc(Cl)cc1)c1ccco1	-9.9%	0.15%	0.59%	96.5%	89.8%	0.695%	2.59%
COc1ccccc1C(=O)N(Cc1nc(-c2ccc(Cl)cc2)no1)C(C)C	-17.9%	-20.1%	1.78%	69%	71.3%	0.605%	6.95%
Cn1ccnc1SCc1cn2cc(Br)ccc2n1	2.79%	22.2%	-3.12%	91.8%	84.7%	1.51%	4.08%
O=C(NCCC1=CCCCC1)c1ccc2c(=O)n3c(nc2c1)CCCCC3	-10.1%	-2.77%	-1.07%	89.6%	97.8%	-0.66%	0.26%
Cc1ccc(-n2nnc3c(=O)n(Cc4ccccc4C)cnc32)cc1	-4.99%	-6.7%	-0.53%	102%	100%	2.44%	4.84%
c1ccc(-c2nnc(-c3ccccn3)nn2)nc1	34.5% (active)	88.1% (active)	0.07%	68.2%	83%	-0.025%	-3%
O=C(c1ccc(=O)[nH]c1)N(Cc1ccco1)C1(C(=O)NC2CCCCC2)CCCCC1	-20%	-18.9%	-3.3%	97.2%	92.5%	0.61%	1.87%
Cc1[nH]c(C)c2c(=O)n(-c3ccccc3)ncc12	-19.9%	-17.5%	0.12%	101%	102%	1.31%	2.55%

Structure (SMILES)	growth inhibition [1]	growth inhibition [2]	viability increase [3]	viability [4]	viability [5]	inhibition [6]	RAM network inhibition [7]
OC1CCN(c2c3c(nc4cc(-c5cccc(F)c5)nn24)CCCC3)CC1	2.2%	-11.2%	-6.47%	73.8%	65%	2.02%	9.14%
Cc1cccc(NC(=O)CCNS(=O)(=O)c2cccc3nsnc23)c1	-7.62%	-12.6%	-2.32%	94.5%	90.7%	1.34%	1.66%
COc1ccc(C(=O)NCC(c2cccnc2)N2CCN(c3ccc(F)cc3)CC2)cc1OC (stereo not given)	-12.2%	-0.995%	-3.89%	88.9%	80.8%	1.82%	4.32%
Cc1cccc(N=C(N2CCOCC2)P(=O)(N2CCOCC2)N2CCOCC2)c1	-24.7%	-23.4%	-0.69%	98.1%	92.6%	3.29%	5.26%
CCN1CCN(CCNC(=O)C2CCN(Cc3nc(-c4ccc(Cl)cc4)oc3C)CC2)CC1	-6.21%	-7.59%	-3.29%	62.3%	70.1%	1.29%	3.67%
COc1ccc(C)cc1NC(=O)c1cnc2scc(C)n2c1=O	9.45%	-0.68%	-5.49%	87.8%	84.8%	3.21%	3.95%
CCN(CC)C(=O)c1cc2sc3ccccc3c2s1	-11.5%	-2.27%	0.41%	88.1%	95%	-0.05%	3.43%
CCOCCCNC(=O)Cn1nc(-c2ccccc2)ccc1=O	-19.8%	-7.81%	1.86%	105%	91.7%	0.165%	-0.58%
Cc1cc(Nc2cc(C(=O)O)ccc2C)n2ncnc2n1	4.96%	-2.32%	0.41%	95.9%	102%	0.71%	0.57%
CC1Cc2nc(SCC(=O)N3CCOCC3)n(-c3ccccc3)c(=O)c2S1 (stereo not given)	-10.7%	-11.7%	-0.68%	111%	104%	0.16%	0.95%
O=C(Nc1scc(-c2cccs2)c1C(=O)O)c1cccs1	-11.8%	-9.07%	3.64%	103%	105%	1.41%	0.42%
CCOC(=O)C1CCCN(C(=O)Cn2ncc3c(=O)oc4ccc(C)cc4c32)C1 (stereo not given)	-11.9%	-24.9%	-1.41%	106%	95%	2.19%	3.43%
CCOC(=O)N1CCC(NC(=O)c2cc3c(-c4ccc(Cl)cc4)nn(C)c3s2)CC1	-2.75%	-2.64%	-5.61%	91.4%	92.1%	-0.04%	2.43%
CN1/C(=C/C=N/n2cnnc2)C(C)(C)c2ccccc21	-6.3%	-17.9%	-0.78%	98%	93.2%	0.465%	3.01%
CC(=O)Nc1ccc(S(=O)(=O)NC2=NCN(CCOC(=O)c3ccccc3)CN2)cc1	-3.64%	5.12%	-1.37%	92.7%	93.6%	1.29%	1.02%
CCOC(=O)c1ccc(NC(=O)c2nccnc2C(=O)O)cc1	-4.96%	-2.24%	-1.42%	98.1%	96.6%	1.07%	-0.42%
CC(NC(=O)Cc1ccccc1)c1nc2ccccc2[nH]1 (stereo not given)	-3.99%	-1.91%	-1.22%	108%	97.1%	0.08%	3.75%
